The list is not random: actives were taken first. Their share in the collection is about 1.4%.
T cell modulator: T cell immune modulation candidate; 2C CD8+ T cell-vesicle binding, flow cytometry; stronger effect = lower value; response (vesicle binding), % at 7 µM; 0.068% of 330,000 active;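 active means response, share of CD8 T cells binding vesicles, and their 90th percentile fluorescence all below set limits, cut at about 80% in these data, passing the limit was not always enough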;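 further: values below 100% mean blocked vesicle binding to the CD8+ T cells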
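Incubation: binding step 1.5 h, 37 °C, antibody labelling 20 min, ice; system: murine 2C transgenic CD8+ T lymphocytes; technique: cytometric PE anti-B7-1 and Alexa647 anti-CD8 signals after 1% paraformaldehyde fixation; also added: QL9-charged Drosophila Ld/ICAM-1/B7-1 vesicles; control set: naked versus QL9-loaded vesicles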
Mot1-301 SUMO: blocks SUMOylation pathway, rescuing yeast Mot1-301 growth; S. cerevisiae Mot1-301 growth rescue, ATP luminescence, 38.5C; percent above DMSO median, 100 means doubled; growth rescue, % at 18.8 µM; 1% of 320,000 active;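 active means every valid replicate shows activation above 250% relative to neutral control wells; inactive means the rest, any valid replicate at or below 250%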;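 further: OY570 slx delta 5 strain wells were the positive control but not used for scaling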
HIF act: HIF pathway transcriptional activation | U2OS HRE-luciferase reporter, luminescence; normalized: DMSO 0%, desferrioxamine 100% | AID 1910 | 0.32% of 300,000 active | activation, % at 7.5 µM (by protocol);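 active means mean activation of at least 10% of the iron chelator positive control signal, with at least half of replicates also reaching 10%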
GASC-1 inh: human JMJD2C demethylase inhibition; AID 2099; inhibition, % at 2.35 µM; GST-JMJD2C(1-420) H3K9me3 demethylation, DELFIA europium; 0.069% of 330,000 active;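 active means more than half of a compound's replicate wells show inhibition beyond 50%, single wells judged on their own value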;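 further: signal counts dimethyl H3K9 product captured on neutravidin plate; 0% = median of DMSO wells and 100% = 0.3 times that DMSO median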
Target sequence (Q9H3R0 1-420 limits assumed): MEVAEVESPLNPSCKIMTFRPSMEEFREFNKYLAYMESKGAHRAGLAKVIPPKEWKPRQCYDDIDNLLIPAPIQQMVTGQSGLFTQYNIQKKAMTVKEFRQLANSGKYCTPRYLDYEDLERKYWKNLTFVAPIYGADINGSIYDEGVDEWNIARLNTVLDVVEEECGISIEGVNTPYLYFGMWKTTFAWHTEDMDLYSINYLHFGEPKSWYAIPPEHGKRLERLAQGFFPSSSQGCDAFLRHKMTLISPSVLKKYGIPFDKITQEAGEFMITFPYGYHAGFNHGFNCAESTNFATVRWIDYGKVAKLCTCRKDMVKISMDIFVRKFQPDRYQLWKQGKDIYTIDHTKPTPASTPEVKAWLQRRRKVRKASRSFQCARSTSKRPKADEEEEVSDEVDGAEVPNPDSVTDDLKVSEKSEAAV
The depositor's hits bear a star; i = inactive; / = not tested or not shown; + = active, no number.

SMILES	T cell modulator	Mot1-301 SUMO	HIF act	GASC-1 inh
CCc1ccc(C(=O)NNc2ccc(F)cc2)cc1	429.8	319.4*	0.3	1.2
Oc1c(C(Nc2nc3ccccc3s2)c2ccco2)ccc2cccnc12 (centres undefined)	528.0	-2.1	31.3*	6.9
O=C(CSC1=NC(=O)C(Cc2ccccc2)C(=O)N1)Nc1ncccn1 (centres undefined)	/	/	-0.1	21.9
CCOC(=O)CN1C(=O)N[C@@H](c2cccs2)C(C(=O)OC)=C1C	514.7	-15.8	2.7	-6.4
COc1cccc(/C=N/Nc2nccnc2Cl)c1O	/	/	30.6*	-31.3
Cc1nn(C(=O)c2ccccc2)c2c1C(=O)CC(C)(C)C2	748.7	494.9*	1.6	-1.4
COc1ccc(-c2cc(C(F)(F)F)c(C#N)c(SCC(=O)O)n2)cc1OC	440.5	304.2*	-0.2	-6.1
O=S(=O)(c1cccs1)N1CCN(c2ncccn2)CC1	268.4	+	-0.3	9.4
COc1ccc2cc(S(=O)(=O)NC3CC(C)(C)NC(C)(C)C3)ccc2c1	0.0	-16.1	-0.4	12.2
Cc1nnc(-c2ccccc2)nc1N(C)C	521.5	8.0	701.5*	-1.7
COC(=O)c1ccc2c(=O)[nH]c(CSc3nc(-c4ccc(F)cc4)cs3)nc2c1	77.7*	-7.5	0.4	-3.8
CCOc1cccc(-c2c(C(=O)N/N=C(\C)c3ccccn3)nnn2-c2nonc2N)c1	438.3	31.0	16.3*	12.7
CC(=O)OC1CC2(C)/C(=N\O)CCC2C2CCc3cc(O)ccc3C12 (centres undefined)	203.2	3.2	0.6	3.2
COc1cccc(/C=N/NC(=O)CSCC(=O)Nc2ccccc2)c1O	816.8	4.5	17.3*	10.2
O=c1c2ccccc2nc(COc2ccccc2)n1/N=C/c1cc([N+](=O)[O-])ccc1O	432.1	-3.3	11.2*	17.4
Cc1cc(/C=N/n2c(COc3ccccc3C)nc3ccccc3c2=O)c(O)c([N+](=O)[O-])c1	613.5	0.9	7.3	8.6
Oc1ccc(/C=N/Nc2nccnc2Cl)c(O)c1	232.2	361.3	2.2	-19.3
Cc1ccccc1-n1c(=O)n(Cc2ccc(C(=O)O)cc2)c(=O)c2[nH]cnc21	393.8	2.1	37.1*	-29.3
CN(C)c1ccc(C(C[N+](=O)[O-])c2c(N)n(C)c(=O)n(C)c2=O)c(F)c1C#N (centres undefined)	291.3	77.7	0.1	-3.1
O=C(CCl)c1ccc2c(c1)CCN2C(=O)C1CCCCC1	177.2	-7.8	3.2	-3.3
Cc1ccc(C2=NS(=O)(=O)N(C)C(C(=O)Nc3cc(C)n(CC(=O)N4CCC(C)CC4)n3)=C2)cc1	216.9	-7.6	-0.7	-20.4
NC(=S)NNC(=O)COc1ccccc1O	439.4	86.9	-0.1	5.6
CCOc1ccc(NC(=O)CSc2nnnn2-c2ccc(C(N)=O)cc2)cc1	98.1	264.0*	0.6	-10.6
CCCCNc1nc(N)nc(-c2cc(Cl)ccc2O)n1	209.6	19.8	12.5*	0.0
Cc1noc(C)c1C(=O)NCCCc1ccccc1	305.3	-7.0	-0.2	i
SMILES	T cell modulator	Mot1-301 SUMO	HIF act	GASC-1 inh
CC(C(=O)Nc1ccccc1)N(C)CCOc1ccc(Br)cc1 (centres undefined)	413.7	-13.0	0.0	-4.9
O=S(=O)(/C=C/c1ccccc1)NC1CCCCCCC1	229.6	328.0*	0.1	-5.9
CCn1c(C)c(C(C)=O)c(N2CCN(c3cccc(Cl)c3)CC2)nc1=S	0.0	584.6*	0.0	-2.0
CCN1CCN(C(=O)c2c(-c3c(Cl)cccc3Cl)noc2C)CC1	268.2	50.6	-0.4	-1.0
COc1cccc(N2CCN(C(=O)CCCCCn3c(=S)[nH]c4cc5c(cc4c3=O)OCO5)CC2)c1	313.0	-9.8	-1.9	-1.9
Cc1cc(Cl)cc(C)c1OCCCCN1CCOCC1	206.9	283.1*	-0.1	43.4
CC(=O)Nc1ccc(S(=O)(=O)Nc2ccc(C(=O)NCC(=O)O)cc2)cc1	104.2	348.9*	-0.1	-0.3
CN(C)C(=O)c1cn(-c2ccc(Cl)cc2)c(=O)c2ccccc12	142.2	5.3	-0.2	-4.0
Cc1cccc(C)c1N=C1SC(CC(=O)Nc2c(C)cccc2C)C(=O)N1CCc1ccccn1 (centres undefined)	183.2	468.0*	/	-2.7
COc1cc(CNCCc2ccc(S(N)(=O)=O)cc2)ccc1OCC(=O)N1CCCCC1	79.1*	159.0	0.7	0.8
Cc1ccc(N=Nc2ccc(O)c3ncccc23)cc1	662.7	-19.9	147.1*	-1.9
Cc1ccc(S(=O)(=O)c2nc(-c3ccccc3Br)oc2N(C)C)cc1	515.7	-5.9	0.9	-43.2
COc1cc(SC)ccc1C(=O)Nc1ccc(C)cc1C	247.3	-7.9	10.4*	-9.3
COC(=O)c1c(-c2cccnc2)csc1NC(=O)c1ccc2c(c1)OCO2	628.8	96.2	3.4	-21.7
NC(N)=NC(=S)Nc1ccc(Cl)cc1	166.8	-12.9	-6.7	-2.3
COC(=O)c1ccccc1NC(=O)c1ccccc1N(C)S(C)(=O)=O	248.3	17.8	/	5.8
C=CCn1c(O)c(N=Nc2ccccc2C)c2ccccc21	276.1	-10.3	-0.2	97.1*
CCc1ccccc1NC(=O)NC1CCCCCCC1	981.0	70.4	/	-3.4
Cc1ccsc1C(=O)N1CCCC(CO)(Cc2ccccc2F)C1 (centres undefined)	167.3	4.0	0.1	1.0
CSc1nnc(-c2ccc(S(=O)(=O)N3CCOCC3)cc2)n1CC1CCCO1 (centres undefined)	620.8	333.4*	-0.1	3.8
Cc1ccc(NS(=O)(=O)c2sc3ccc(Cl)cc3c2C)cc1	380.3	665.3*	-0.6	-16.5
COc1ccccc1-c1cc(C(F)(F)F)nc(S(=O)(=O)CCCC(=O)NC(C)C)n1	469.3	37.3	24.4*	6.9
Nc1ncnc(Nc2cccc(F)c2)n1	391.4	2.3	0.2	3.1
N/C(Cc1ccc(Cl)c(Cl)c1)=N\OC(=O)c1cccs1	382.8	323.5*	-0.2	8.3
O=C1COc2ccc(C(=O)NCc3ccc4c(c3)OCO4)cc2N1	417.3	2.9	-0.1	-5.0
Cc1oc(-c2ccccc2Cl)nc1CS(=O)CC(=O)NCCCN1CC(C)CC(C)C1 (centres undefined)	308.5	115.1	0.3	25.5
COc1cc(NC(=O)COC(=O)CC(NC(C)=O)c2ccccc2)cc(OC)c1 (centres undefined)	209.8	351.7*	0.0	6.9
O=C1CC(c2nc3ccccc3[nH]2)CN1Cc1ccccc1 (centres undefined)	46.8*	2.8	-0.2	4.8
Cc1ccc(CN(Cc2cc3cccc(C)c3[nH]c2=O)C(=O)N(C)C)cc1	251.5	316.7*	-0.4	-6.8
CCCC(=O)NC(c1ccc(Cl)cc1)c1ccc2cccnc2c1O (centres undefined)	605.1	1.3	92.2*	5.3
